Experimental data from ChEMBL document CHEMBL1156610, “Synthesis, biological evaluation, and molecular modeling studies of methylene imidazole substituted biaryls as inhibitors of human 17alpha-hydroxylase-17,20-lyase (CYP17)--part II: Core rigidification and influence of substituents at the methylene bridge” (Bioorg Med Chem, 2008).

Legend:
[1] = target: T1, Steroid 17-alpha-hydroxylase/17,20 lyase (Homo sapiens, UniProt P05093); assay: Inhibition of human CYP17 expressed in Escherichia coli coexpressed with cytochrome P450 reductase
T1 sequence (P05093 whole entry): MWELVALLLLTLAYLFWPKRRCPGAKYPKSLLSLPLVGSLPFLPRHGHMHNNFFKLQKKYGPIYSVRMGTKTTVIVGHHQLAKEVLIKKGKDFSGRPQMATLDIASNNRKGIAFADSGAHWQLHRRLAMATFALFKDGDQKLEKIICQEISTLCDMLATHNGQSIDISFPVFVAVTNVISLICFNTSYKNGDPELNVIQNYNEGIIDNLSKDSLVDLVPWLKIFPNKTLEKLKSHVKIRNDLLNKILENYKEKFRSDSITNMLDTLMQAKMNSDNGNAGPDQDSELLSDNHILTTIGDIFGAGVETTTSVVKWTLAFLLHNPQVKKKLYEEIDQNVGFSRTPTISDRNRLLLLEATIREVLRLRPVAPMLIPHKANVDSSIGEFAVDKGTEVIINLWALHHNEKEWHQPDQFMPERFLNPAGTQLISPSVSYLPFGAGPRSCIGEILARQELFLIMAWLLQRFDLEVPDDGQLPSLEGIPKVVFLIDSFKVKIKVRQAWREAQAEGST
Procedure, shortened: (§1)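 Enzyme source: 50,000g sediment from homogenized E. coli coexpressing human CYP17 and cytochrome P450 reductase. Substrate progesterone (25 µM as printed), NADPH cofactor.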

[2] = target: CYP3A4 (Homo sapiens, UniProt P08684); assay: Inhibition of hepatic CYP3A4 expressed in insect microsomes at 1 uM; type: ADME, Microsome
Chain of CYP3A4 (P08684 whole entry): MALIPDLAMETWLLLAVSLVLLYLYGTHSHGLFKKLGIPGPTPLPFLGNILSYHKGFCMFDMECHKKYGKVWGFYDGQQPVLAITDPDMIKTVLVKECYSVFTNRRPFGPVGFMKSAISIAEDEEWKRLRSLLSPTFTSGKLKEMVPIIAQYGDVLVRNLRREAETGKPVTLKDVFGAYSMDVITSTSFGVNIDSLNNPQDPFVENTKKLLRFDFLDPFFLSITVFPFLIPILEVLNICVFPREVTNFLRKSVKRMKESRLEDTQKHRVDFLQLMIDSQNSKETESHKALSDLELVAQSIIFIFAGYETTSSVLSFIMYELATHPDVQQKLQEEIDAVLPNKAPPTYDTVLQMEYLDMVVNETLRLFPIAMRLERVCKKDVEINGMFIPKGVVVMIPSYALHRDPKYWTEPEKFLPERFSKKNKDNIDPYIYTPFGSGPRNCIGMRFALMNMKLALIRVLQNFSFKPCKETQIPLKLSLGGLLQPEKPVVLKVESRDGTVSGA
Procedure, shortened: (§2)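 Recombinant human enzymes from baculovirus-infected insect cell microsomes, run per supplier protocol. Test concentration 1 µM; values are means of at least three independent tests, standard deviations under 5%.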

[3] = target: T1, Steroid 17-alpha-hydroxylase/17,20 lyase; assay: Inhibition of CYP17; procedure, shortened: as §1
[4] = target: T2, CYP1A2 (Homo sapiens, UniProt P05177); assay: Inhibition of hepatic CYP1A2 expressed in insect microsomes at 1 uM; type: ADME, Microsome; procedure, shortened: as §2
T2 sequence (P05177 whole entry): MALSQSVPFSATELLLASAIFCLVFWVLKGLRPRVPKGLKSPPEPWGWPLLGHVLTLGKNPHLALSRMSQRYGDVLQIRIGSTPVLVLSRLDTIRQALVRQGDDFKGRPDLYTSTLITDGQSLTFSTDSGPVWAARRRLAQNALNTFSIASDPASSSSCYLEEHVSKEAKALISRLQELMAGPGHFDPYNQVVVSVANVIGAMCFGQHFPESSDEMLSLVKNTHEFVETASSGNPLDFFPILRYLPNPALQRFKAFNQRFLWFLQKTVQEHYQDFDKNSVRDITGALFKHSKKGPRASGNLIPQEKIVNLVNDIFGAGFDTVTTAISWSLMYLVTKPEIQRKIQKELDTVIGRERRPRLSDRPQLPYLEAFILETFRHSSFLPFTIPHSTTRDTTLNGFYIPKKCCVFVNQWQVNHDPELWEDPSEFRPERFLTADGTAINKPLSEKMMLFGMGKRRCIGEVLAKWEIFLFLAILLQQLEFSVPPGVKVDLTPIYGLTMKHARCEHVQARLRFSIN

Structure (SMILES) | IC50 [1] [nM] | also measured
CCC(c1ccc(-c2ccc(N(C)C)cc2)cc1)n1ccnc1 (stereo unspecified) | > 5000 | 
CCC(c1ccc(-c2ccc(NC(C)=O)cc2)cc1)n1ccnc1 (stereo unspecified) | > 5000 | 
CCC(c1ccc(-c2ccc(C#N)cc2)cc1)n1ccnc1 (stereo unspecified) | > 5000 | 
CC(c1ccc2c(c1)Cc1ccccc1-2)n1ccnc1 (stereo unspecified) | 112 | inhibition at 1 µM [2]: 89%; IC50 [3]: 4 nM; inhibition at 1 µM [4]: 98%
c1ccc(CC(c2ccc(-c3ccccc3)cc2)n2ccnc2)cc1 (stereo unspecified) | 780 | 
c1ccc2c(c1)Cc1cc(Cn3ccnc3)ccc1-2 | 388 | 
CC(C)CC(c1ccc(-c2ccccc2)cc1)n1ccnc1 (stereo unspecified) | 2100 | 
CC(C)C(c1ccc(-c2ccccc2)cc1)n1ccnc1 (stereo unspecified) | 310 | 
CCCC(c1ccc(-c2ccccc2)cc1)n1ccnc1 (stereo unspecified) | 580 | 
CCC(CC)(c1ccc(-c2ccc(F)cc2)cc1)n1ccnc1 | 1300 | inhibition at 1 µM [2]: 95%; inhibition at 1 µM [4]: 51%
CC(C)(c1ccc(-c2ccc(F)cc2)cc1)n1ccnc1 | 3800 | 
CC(c1ccc2c(c1)Cc1cc(F)ccc1-2)n1ccnc1 (stereo unspecified) | 168 | 

Second part, led by results:

IC50 [1] [nM] | Structure (SMILES) | also measured
1400 | C=CC(c1ccc(-c2ccccc2)cc1)n1ccnc1 (stereo unspecified) | 
2300 | c1ccc(-c2ccc(C(c3ccc(-c4ccccc4)cc3)n3ccnc3)cc2)cc1 | 
118 | CC(c1ccc2c(c1)[nH]c1cc(F)ccc12)n1ccnc1 (stereo unspecified) | inhibition at 1 µM [2]: 75%
2000 | CCc1ccc(-c2ccc(C(CC)n3ccnc3)cc2)cc1 (stereo unspecified) | 
375 | CCC(c1ccc(-c2ccc(O)cc2)cc1)n1ccnc1 (stereo unspecified) | 
1050 | c1ccc(-c2ccc(C(C3CCCCC3)n3ccnc3)cc2)cc1 (stereo unspecified) | 
> 5000 | OCCC(c1ccc(-c2ccc(F)cc2)cc1)n1ccnc1 (stereo unspecified) | 
3100 | CCC(c1ccc(-c2ccc(SC)cc2)cc1)n1ccnc1 (stereo unspecified) | 
